Test results reported in ChEMBL document CHEMBL1129625, “11-substituted (R)-aporphines: synthesis, pharmacology, and modeling of D2A and 5-HT1A receptor interactions” (J Med Chem, 1996).

How the values were obtained:
D(1A) dopamine receptor [1] = target: T1, D(1A) dopamine receptor (Rattus norvegicus, UniProt P18901); test: Affinity for dopamine receptor D1 binding measured by competition against [3H]-SCH- 23390 to rat striatal membrane; set-up: species or system Striatum
Outline: (§1)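 Radioligand displacement analysed with a one-site model. D1 sites come from rat striatum and are labelled with [3H]SCH23390. D2A is the cloned human receptor expressed in Ltk- cells and labelled with [3H]raclopride. Ki is the mean ± standard error of n = 2–3 experiments.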

D(2) dopamine receptor [2] = target: T2, D(2) dopamine receptor (Homo sapiens, UniProt P14416); test: Displacement of [3H]raclopride from human Dopamine receptor D2A
T2 sequence (P14416 whole entry): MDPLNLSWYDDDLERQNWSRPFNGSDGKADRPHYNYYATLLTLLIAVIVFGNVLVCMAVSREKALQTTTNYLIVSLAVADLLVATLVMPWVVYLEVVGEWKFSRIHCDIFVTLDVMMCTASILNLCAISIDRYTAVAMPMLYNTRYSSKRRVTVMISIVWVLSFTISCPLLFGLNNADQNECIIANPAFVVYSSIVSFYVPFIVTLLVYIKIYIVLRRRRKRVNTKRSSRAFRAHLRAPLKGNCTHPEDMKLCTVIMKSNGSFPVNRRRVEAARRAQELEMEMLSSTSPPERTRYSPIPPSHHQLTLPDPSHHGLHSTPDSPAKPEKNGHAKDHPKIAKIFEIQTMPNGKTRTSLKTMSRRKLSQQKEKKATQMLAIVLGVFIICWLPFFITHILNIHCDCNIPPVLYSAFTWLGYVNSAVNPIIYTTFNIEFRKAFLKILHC

[3] = target: T3, 5-hydroxytryptamine receptor 1A (Rattus norvegicus, UniProt P19327); test: In vitro displacement of [3H]8-OH-DPAT binding to rat hippocampal 5-hydroxytryptamine 1A receptor; format: tissue-based, Hippocampus
T3 sequence (P19327 whole entry): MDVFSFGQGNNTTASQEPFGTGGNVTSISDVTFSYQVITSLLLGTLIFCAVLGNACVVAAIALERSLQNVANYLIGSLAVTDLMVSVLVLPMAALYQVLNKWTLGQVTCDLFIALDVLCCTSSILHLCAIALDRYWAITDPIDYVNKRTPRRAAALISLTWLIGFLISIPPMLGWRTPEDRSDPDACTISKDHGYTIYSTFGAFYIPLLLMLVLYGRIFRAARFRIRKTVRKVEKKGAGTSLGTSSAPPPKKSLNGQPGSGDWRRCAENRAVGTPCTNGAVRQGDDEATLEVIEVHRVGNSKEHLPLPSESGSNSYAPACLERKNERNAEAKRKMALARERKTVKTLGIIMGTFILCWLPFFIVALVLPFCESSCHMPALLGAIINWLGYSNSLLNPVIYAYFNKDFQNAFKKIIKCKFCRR

D(1A) dopamine receptor [4] = target: T1, D(1A) dopamine receptor
Rattus norvegicus [5] = test: In vivo accumulation of 5HTP in percent of saline control was determined in limbic forebrain of reserpine pretreated rat at a dose of 3.3 uM/kg; format: functional
Outline: (§2)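 Rats get reserpine 5 mg/kg sc 18–20 h beforehand. A single dose of test drug is given. NSD1015 (117 mg/kg sc) is injected 30 min after drug to block decarboxylase. 5-HTP or DOPA accumulation is measured in limbic forebrain, striatum and cortex and expressed as percent of saline controls, mean ± SEM, n = 2–4. Statistics use one-way ANOVA with Fisher's PLSD.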

Rattus norvegicus [6] = test: In vivo accumulation of 5HTP in percent of saline control was determined in cortex of reserpine pretreated rat at a dose of 3.3 uM/kg; format: functional; outline: as §2
Rattus norvegicus [7] = test: In vivo accumulation of 5HTP in percent of saline control was determined in striatum of reserpine pretreated rat at a dose of 3.3 uM/kg; format: functional; outline: as §2
Rattus norvegicus [8] = test: In vivo accumulation of DOPA in percent of saline control was determined in striatum of reserpine pretreated rat at a dose of 3.3 uM/kg; format: functional; outline: as §2
Rattus norvegicus [9] = test: In vivo accumulation of DOPA in percent of saline control was determined in cortex of reserpine pretreated rat at a dose of 3.3 uM/kg; format: functional; outline: as §2
Rattus norvegicus [10] = test: In vivo accumulation of DOPA in percent of saline control was determined in limbic forebrain of reserpine pretreated rat at a dose of 3.3 uM/kg; format: functional; outline: as §2
D(2) dopamine receptor [11] = target: T2, D(2) dopamine receptor; test: Displacement of [3H]-raclopride fromd human Dopamine receptor D2A expressed in LtK- cells; format: cell-based; outline: as §1
Rattus norvegicus [12] = test: In vivo accumulation of 5HTP in percent of saline control was determined in limbic forebrain of reserpine pretreated rat at a dose of 30 uM/kg; format: functional; outline: as §2
Rattus norvegicus [13] = test: In vivo accumulation of DOPA in percent of saline control was determined in cortex of reserpine pretreated rat at a dose of 30 uM/kg; format: functional; outline: as §2
Rattus norvegicus [14] = test: In vivo accumulation of DOPA in percent of saline control was determined in striatum of reserpine pretreated rat at a dose of 30 uM/kg; format: functional; outline: as §2
Rattus norvegicus [15] = test: In vivo accumulation of 5HTP in percent of saline control was determined in striatum of reserpine pretreated rat at a dose of 30 uM/kg; format: functional; outline: as §2
Rattus norvegicus [16] = test: In vivo accumulation of DOPA in percent of saline control was determined in limbic forebrain of reserpine pretreated rat at a dose of 30 uM/kg; format: functional; outline: as §2
Rattus norvegicus [17] = test: In vivo accumulation of 5HTP in percent of saline control was determined in cortex of reserpine pretreated rat at a dose of 30 uM/kg; format: functional; outline: as §2
Rattus norvegicus [18] = test: In vivo accumulation of 5HTP in percent of saline control was determined in cortex of reserpine pretreated rat at dose of 3.5 uM/kg; format: functional; outline: as §2
Rattus norvegicus [19] = test: In vivo accumulation of 5HTP in percent of saline control was determined in limbic forebrain of reserpine pretreated rat at dose of 3.5 uM/kg; format: functional; outline: as §2
Rattus norvegicus [20] = test: In vivo accumulation of DOPA in percent of saline control was determined in cortex of reserpine pretreated rat at dose of 3.5 uM/kg; format: functional; outline: as §2
Rattus norvegicus [21] = test: In vivo accumulation of DOPA in percent of saline control was determined in striatum of reserpine pretreated rat at dose of 3.5 uM/kg; format: functional; outline: as §2
Rattus norvegicus [22] = test: In vivo accumulation of DOPA in percent of saline control was determined in limbic forebrain of reserpine pretreated rat at dose of 3.5 uM/kg; format: functional; outline: as §2
Rattus norvegicus [23] = test: In vivo accumulation of 5HTP in percent of saline control was determined in striatum of reserpine pretreated rat at dose of 3.5 uM/kg; format: functional; outline: as §2
Rattus norvegicus [24] = test: In vivo accumulation of DOPA in percent of saline control was determined in cortex of reserpine pretreated rat at a dose of 2.9 uM/kg; format: functional
Outline: (§3)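 Reserpine 5 mg/kg sc given 18–20 h before. Single test dose given; 30 min later decarboxylase inhibited with NSD1015 (117 mg/kg sc). 5-HTP or DOPA accumulation measured in limbic forebrain, striatum and cortex, expressed as percent of saline controls (mean ± SEM, n = 2–4). Saline-control DOPA levels given in ng/g tissue. One-way ANOVA with Fischer's PLSD, p < 0.05.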

Rattus norvegicus [25] = test: In vivo accumulation of DOPA in percent of saline control was determined in limbic forebrain of reserpine pretreated rat at a dose of 2.9 uM/kg; format: functional; outline: as §3
Rattus norvegicus [26] = test: In vivo accumulation of DOPA in percent of saline control was determined in striatum of reserpine pretreated rat at a dose of 2.9 uM/kg; format: functional; outline: as §3
Rattus norvegicus [27] = test: In vivo accumulation of 5HTP in percent of saline control was determined in striatum of reserpine pretreated rat at a dose of 2.9 uM/kg; format: functional; outline: as §3
Rattus norvegicus [28] = test: In vivo accumulation of 5HTP in percent of saline control was determined in limbic forebrain of reserpine pretreated rat at a dose of 2.9 uM/kg; format: functional; outline: as §3
Rattus norvegicus [29] = test: In vivo accumulation of 5HTP in percent of saline control was determined in cortex of reserpine pretreated rat at a dose of 2.9 uM/kg; format: functional; outline: as §3
Rattus norvegicus [30] = test: In vivo accumulation of DOPA in percent of saline control was determined in striatum of reserpine pretreated rat at dose of 3.2 uM/kg; format: functional; outline: as §2
Rattus norvegicus [31] = test: In vivo accumulation of 5HTP in percent of saline control was determined in striatum of reserpine pretreated rat at dose of 3.2 uM/kg; format: functional; outline: as §2
Rattus norvegicus [32] = test: In vivo accumulation of DOPA in percent of saline control was determined in cortex of reserpine pretreated rat at dose of 3.2 uM/kg; format: functional; outline: as §2
Rattus norvegicus [33] = test: In vivo accumulation of 5HTP in percent of saline control was determined in cortex of reserpine pretreated rat at dose of 3.2 uM/kg; format: functional; outline: as §2
Rattus norvegicus [34] = test: In vivo accumulation of 5HTP in percent of saline control was determined in limbic forebrain of reserpine pretreated rat at dose of 3.2 uM/kg; format: functional; outline: as §2
Rattus norvegicus [35] = test: In vivo accumulation of DOPA in percent of saline control was determined in limbic forebrain of reserpine pretreated rat at dose of 3.2 uM/kg; format: functional; outline: as §2
Rattus norvegicus [36] = test: In vivo accumulation of DOPA in percent of saline control was determined in cortex of reserpine pretreated rat at a dose of 3.7 uM/kg; format: functional; outline: as §2
Rattus norvegicus [37] = test: In vivo accumulation of DOPA in percent of saline control was determined in limbic forebrain of reserpine pretreated rat at a dose of 3.7 uM/kg; format: functional; outline: as §2
Rattus norvegicus [38] = test: In vivo accumulation of 5HTP in percent of saline control was determined in limbic forebrain of reserpine pretreated rat at a dose of 3.7 uM/kg; format: functional; outline: as §2
Rattus norvegicus [39] = test: In vivo accumulation of DOPA in percent of saline control was determined in striatum of reserpine pretreated rat at a dose of 3.7 uM/kg; format: functional; outline: as §2
Rattus norvegicus [40] = test: In vivo accumulation of 5HTP in percent of saline control was determined in cortex of reserpine pretreated rat at a dose of 3.7 uM/kg; format: functional; outline: as §2
Rattus norvegicus [41] = test: In vivo accumulation of 5HTP in percent of saline control was determined in striatum of reserpine pretreated rat at a dose of 3.7 uM/kg; format: functional; outline: as §2

T1 sequence (P18901 whole entry): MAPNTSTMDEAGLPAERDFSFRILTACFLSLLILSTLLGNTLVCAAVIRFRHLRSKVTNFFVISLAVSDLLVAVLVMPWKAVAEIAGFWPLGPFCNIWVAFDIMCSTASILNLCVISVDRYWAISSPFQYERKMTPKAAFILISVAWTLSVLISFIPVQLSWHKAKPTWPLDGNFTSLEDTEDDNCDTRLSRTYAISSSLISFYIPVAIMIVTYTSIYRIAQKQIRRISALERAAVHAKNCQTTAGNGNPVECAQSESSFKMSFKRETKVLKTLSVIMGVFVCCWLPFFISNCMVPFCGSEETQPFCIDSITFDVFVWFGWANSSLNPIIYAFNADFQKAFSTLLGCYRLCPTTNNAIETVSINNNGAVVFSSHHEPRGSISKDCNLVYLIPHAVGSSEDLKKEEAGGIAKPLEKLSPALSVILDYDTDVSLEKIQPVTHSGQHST

Compound | Ki (D(2) dopamine receptor [2]) | Ki [3] | Ki (D(1A) dopamine receptor [4]) | Ki (D(2) dopamine receptor [11]) | also measured
COc1cccc2c1-c1cccc3c1[C@@H](C2)N(C(C)C)CC3 | 1000 nM | 375 nM |  |  | Ki (D(1A) dopamine receptor [1]): > 10000 nM
CN1CCc2cccc3c2[C@H]1Cc1cccc(C#N)c1-3 | 183 nM | 41.1 nM | 279 nM |  | 
COc1cccc2c1-c1cccc3c1[C@@H](C2)N(C)CC3 | 551 nM | 5.1 nM | 606 nM |  | 
CCc1cccc2c1-c1cccc3c1[C@@H](C2)N(C)CC3 | 79.2 nM | 4.5 nM | 270 nM |  | Accumulation (Rattus norvegicus [5]): 83; Accumulation (Rattus norvegicus [6]): 104; Accumulation (Rattus norvegicus [7]): 95; Accumulation (Rattus norvegicus [8]): 92; Accumulation (Rattus norvegicus [9]): 100; Accumulation (Rattus norvegicus [10]): 87
COc1cccc2c1-c1cccc3c1[C@@H](C2)NCC3 |  | 8.3 nM | > 5000 nM | > 1000 nM | 
CCCN1CCc2cccc3c2[C@H]1Cc1cccc(OC)c1-3 |  | 31.3 nM | > 5000 nM | 826 nM | Accumulation (Rattus norvegicus [12]): 96; Accumulation (Rattus norvegicus [13]): 82; Accumulation (Rattus norvegicus [14]): 43; Accumulation (Rattus norvegicus [15]): 87; Accumulation (Rattus norvegicus [16]): 66; Accumulation (Rattus norvegicus [17]): 89
Oc1cccc2c1-c1cccc3c1[C@@H](C2)N(Cc1ccccc1)CC3 |  | > 5000 nM | > 3000 nM | > 1000 nM | 
COc1cccc2c1-c1cccc3c1[C@@H](C2)N(Cc1ccccc1)CC3 |  | 3220 nM | > 10000 nM | > 1000 nM | 
CN1CCc2cccc3c2[C@H]1Cc1cccc(O)c1-3 |  |  |  |  | Accumulation (Rattus norvegicus [18]): 93; Accumulation (Rattus norvegicus [19]): 98; Accumulation (Rattus norvegicus [20]): 103; Accumulation (Rattus norvegicus [21]): 30; Accumulation (Rattus norvegicus [22]): 67; Accumulation (Rattus norvegicus [23]): 83
C=Cc1cccc2c1-c1cccc3c1[C@@H](C2)N(C)CC3 | 177 nM | 6 nM |  |  | Ki (D(1A) dopamine receptor [1]): 720 nM
CN1CCc2cccc3c2[C@H]1Cc1cccc(-c2ccccc2)c1-3 | 233 nM | 1.8 nM |  |  | Accumulation (Rattus norvegicus [24]): 107; Ki (D(1A) dopamine receptor [1]): 3630 nM; Accumulation (Rattus norvegicus [25]): 95; Accumulation (Rattus norvegicus [26]): 93; Accumulation (Rattus norvegicus [27]): 106; Accumulation (Rattus norvegicus [28]): 95; Accumulation (Rattus norvegicus [29]): 133
CCCN1CCc2cccc3c2[C@H]1Cc1cccc(O)c1-3 |  |  |  |  | Accumulation (Rattus norvegicus [30]): 29; Accumulation (Rattus norvegicus [31]): 97; Accumulation (Rattus norvegicus [32]): 106; Accumulation (Rattus norvegicus [33]): 87; Accumulation (Rattus norvegicus [34]): 122; Accumulation (Rattus norvegicus [35]): 66
Cc1cccc2c1-c1cccc3c1[C@@H](C2)N(C)CC3 | 201 nM | 14.4 nM | 700 nM |  | 
CN1CCc2cccc3c2[C@H]1Cc1cccc(C(N)=O)c1-3 |  | 198 nM | > 4000 nM | > 10000 nM | 
Oc1cccc2c1-c1cccc3c1[C@@H](C2)NCC3 |  | 5.7 nM | 1100 nM | > 1000 nM | Accumulation (Rattus norvegicus [36]): 96; Accumulation (Rattus norvegicus [37]): 78; Accumulation (Rattus norvegicus [38]): 108; Accumulation (Rattus norvegicus [39]): 71; Accumulation (Rattus norvegicus [40]): 122; Accumulation (Rattus norvegicus [41]): 89
COc1ccccc1-c1cccc2c1-c1cccc3c1[C@@H](C2)N(C)CC3 |  | 26.9 nM | > 3000 nM | 1330 nM | 
CC(=O)c1cccc2c1-c1cccc3c1[C@@H](C2)N(C)CC3 |  | 57.1 nM |  | 311 nM | Ki (D(1A) dopamine receptor [1]): 4690 nM
CC(C)N1CCc2cccc3c2[C@H]1Cc1cccc(O)c1-3 |  | 437 nM | > 10000 nM | 1010 nM | 
CN1CCc2cccc3c2[C@H]1Cc1cccc(OS(=O)(=O)C(F)(F)F)c1-3 | 195 nM | 7.7 nM | 386 nM |  | 
